Results as given in ChEMBL document CHEMBL4043283, “Discovery and Preclinical Development of IIIM-290, an Orally Active Potent Cyclin-Dependent Kinase Inhibitor” (J Med Chem, 2018).
In brackets after ≈: the same amount, converted by molar mass. Activity calls are given as the source filed them. The rule behind the calls is not given here.

Experiments:
PC-3 = assay: Growth inhibition of human PC3 cells after 48 hrs by MTT assay; format: functional; details: PC-3, 48 h
Summary of the method: (§1)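 Cancer cell lines sourced from the National Cancer Institute (USA). Cells kept in appropriate growth medium at 37 °C, 95% humidity, 5% CO2. Antiproliferation read by tetrazolium (MTT) assay. GI50 values were determined only for compounds selected after an initial single-concentration screen.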

CDK1/Cyclin A = CDK1/Cyclin A (Homo sapiens, UniProt P06493); assay: Inhibition of CDK1/cyclin A (unknown origin) after 30 mins in presence of [33P]-gamma-ATP by filter binding assay; format: protein-complex assay
Chain of CDK1/Cyclin A (P06493 whole entry): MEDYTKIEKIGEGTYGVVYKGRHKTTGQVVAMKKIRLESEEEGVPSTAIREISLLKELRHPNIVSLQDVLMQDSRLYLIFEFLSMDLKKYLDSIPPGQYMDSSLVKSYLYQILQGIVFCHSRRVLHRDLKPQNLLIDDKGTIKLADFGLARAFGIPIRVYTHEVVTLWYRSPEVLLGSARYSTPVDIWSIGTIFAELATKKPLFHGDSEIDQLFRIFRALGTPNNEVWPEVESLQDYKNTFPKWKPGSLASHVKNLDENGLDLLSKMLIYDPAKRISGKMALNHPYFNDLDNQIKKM
Chain of CDK1/Cyclin A (P20248 whole entry, further chain): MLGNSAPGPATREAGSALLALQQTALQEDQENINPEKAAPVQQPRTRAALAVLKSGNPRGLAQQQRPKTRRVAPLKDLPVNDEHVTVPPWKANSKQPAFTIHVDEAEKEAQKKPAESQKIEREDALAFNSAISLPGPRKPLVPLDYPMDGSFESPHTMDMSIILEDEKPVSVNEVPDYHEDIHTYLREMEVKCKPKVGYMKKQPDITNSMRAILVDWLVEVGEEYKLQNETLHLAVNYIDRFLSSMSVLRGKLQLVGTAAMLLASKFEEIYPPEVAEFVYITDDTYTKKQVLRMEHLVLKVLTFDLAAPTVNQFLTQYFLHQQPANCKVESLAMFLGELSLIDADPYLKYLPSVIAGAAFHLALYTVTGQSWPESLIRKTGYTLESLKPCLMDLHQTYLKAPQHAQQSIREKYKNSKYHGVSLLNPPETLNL

[1] = molecular target: CDK4/Cyclin D3 (Homo sapiens) (UniProt P11802+P30281); assay: Inhibition of full length wild type human CDK4/cyclin D3 expressed in mammalian expression system at 0.5 uM by KINOMEscan method relative to control
Summary of the method: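 Competition binding screen (KINOMEscan) at 0.5 μM; primary binding read out as % of control, lower values indicating stronger interaction.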

MOLT-4 = assay: Growth inhibition of human MOLT4 cells after 48 hrs by MTT assay; format: functional; details: MOLT-4, 48 h; summary of the method: as §1
MDA-MB-468 = assay: Growth inhibition of human MDA-MB-468 cells after 48 hrs by MTT assay; format: functional; details: MDA-MB-468, 48 h; summary of the method: as §1
OVCAR-3 = assay: Growth inhibition of human OVCAR3 cells after 48 hrs by MTT assay; format: functional; details: OVCAR-3, 48 h; summary of the method: as §1
OVCAR-5 = assay: Growth inhibition of human OVCAR5 cells after 48 hrs by MTT assay; format: functional; details: OVCAR-5, 48 h; summary of the method: as §1
[2] = Growth inhibition of mouse adenocarcinoma cells after 48 hrs by MTT assay; format: functional; details: Adenocarcinoma cell
[3] = Growth inhibition of human FR2 cells after 48 hrs by MTT assay; format: cell-based
Summary of the method: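 fR2 is a normal epithelial line of ECACC type. Cells were grown in appropriate medium at 37 °C, 95% humidity, 5% CO2. Antiproliferative effect measured by MTT assay, with GI50 values derived from concentration-response testing.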

[4] = Thermodynamic equilibrium solubility of compound in PBS at pH 7.4 after 5 hrs by shake flask method; format: physicochemical; details: read-out: Therm_solubility
[5] = Ionization constant, pKa of compound by UV spectrophotometric analysis; format: physicochemical
[6] = Protein binding in dog plasma at 3 uM after 5 hrs by equilibrium dialysis method; format: ADME, cell-free, Canis lupus familiaris; details: read-out: PPB (converted)
[7] = Protein binding in human plasma at 3 uM after 5 hrs by equilibrium dialysis method; format: ADME, cell-free; details: read-out: PPB (converted)
Cytochrome P450 2D6 = Cytochrome P450 2D6 (Homo sapiens, UniProt P10635); assay: Inhibition of human CYP2D6 using fluorogenic substrate preincubated with co-factor for 10 mins followed by enzyme-substrate addition by fluorometric method; format: ADME
Chain of Cytochrome P450 2D6 (P10635 whole entry): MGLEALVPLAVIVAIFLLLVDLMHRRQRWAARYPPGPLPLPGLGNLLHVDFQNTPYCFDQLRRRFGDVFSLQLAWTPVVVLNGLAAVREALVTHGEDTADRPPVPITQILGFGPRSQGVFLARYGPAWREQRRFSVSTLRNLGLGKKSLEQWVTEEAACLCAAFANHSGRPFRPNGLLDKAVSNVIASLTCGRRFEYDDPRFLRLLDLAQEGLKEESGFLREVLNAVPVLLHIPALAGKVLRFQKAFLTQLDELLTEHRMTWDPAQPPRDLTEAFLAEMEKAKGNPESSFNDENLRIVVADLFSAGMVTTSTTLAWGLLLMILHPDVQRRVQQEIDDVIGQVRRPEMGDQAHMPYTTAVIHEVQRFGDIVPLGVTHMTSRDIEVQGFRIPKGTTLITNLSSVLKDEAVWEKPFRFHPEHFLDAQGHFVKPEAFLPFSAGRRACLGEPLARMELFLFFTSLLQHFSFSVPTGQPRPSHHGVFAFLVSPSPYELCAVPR
Summary of the method: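 Cofactor plus test item or vehicle, in triplicate, preincubated 10 min at 37 °C; prewarmed enzyme–substrate mix added and incubated at 37 °C with shaking. Quench: acetonitrile (CYP2C19, CYP3A4) or 0.25 M Tris in 60% methanol (CYP2C9, CYP2D6). Metabolite fluorescence read; % inhibition computed against enzyme controls and enzyme-free blanks.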

[8] = Half life in rat hepatocytes at 3 uM after 180 mins by LC-MS/MS analysis; format: ADME, cell-based, Hepatocyte
[9] = Intrinsic clearance in mouse hepatocytes assessed per million cells at 3 uM after 180 mins by LC-MS/MS analysis; format: ADME, cell-based, Hepatocyte; details: read-out: CLH
[10] = Half life in rat liver S9 fraction preincubated for 5 mins followed by NADPH addition measured after 30 mins by LC-MS/MS analysis; format: ADME, tissue-based
Summary of the method: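 Parent loss followed over time to give half-life, with NADPH as cofactor for microsomal phase I metabolism.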

Liver [11] = assay: Intrinsic clearance in dog liver S9 fraction assessed per mg of protein preincubated for 5 mins followed by NADPH addition measured after 30 mins by LC-MS/MS analysis; format: ADME, tissue-based, Canis lupus familiaris; details: s9, 0.5 h
Summary of the method: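 Intrinsic clearance obtained from substrate disappearance over time, reported per mg protein (microsomes, S9) or per 10^6 cells (hepatocytes).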

[12] = Cmax in BALB/c mouse at 1 mg/kg, iv by LC-MS/MS analysis; format: ADME, organism-based; design: dose 1 mg/kg, route intravenous; details: in vivo
[13] = AUC (0 to infinity) in BALB/c mouse at 10 mg/kg, po by LC-MS/MS analysis; format: ADME, organism-based; design: dose 10 mg/kg, time infinity, route oral; details: in vivo
[14] = Clearance in BALB/c mouse at 1 mg/kg, iv by LC-MS/MS analysis; format: ADME, organism-based; details: in vivo
[15] = Half life in BALB/c mouse at 3 mg/kg, po by LC-MS/MS analysis; format: ADME, organism-based; details: in vivo
[16] = AUC in BALB/c mouse at 30 mg/kg, po by LC-MS/MS analysis; format: ADME, organism-based; details: in vivo
[17] = Tmax in Sprague-Dawley rat at 10 mg/kg, po by LC-MS/MS analysis; format: ADME, organism-based; details: in vivo
[18] = AUC in Sprague-Dawley rat at 30 mg/kg, po by LC-MS/MS analysis; format: ADME, organism-based; details: in vivo
[19] = Pancreas to plasma partition coefficient, Kp of the compound in Sprague-Dawley rat at 30 mg/kg, po measured at 8 hrs; format: ADME, organism-based; details: pancreas and plasma
[20] = Pancreas to plasma partition coefficient, Kp of the compound in BALB/c mouse at 30 mg/kg, po measured at 1 hr; format: ADME, organism-based; details: pancreas and plasma
Liver [21] = assay: Drug uptake in BALB/c mouse liver at 30 mg/kg, po after 8 hrs; format: ADME, organism-based; details: in vivo
Ehrlich = assay: Antitumor activity against Swiss mouse EAC allografted in Swiss albino mouse assessed as tumor growth inhibition at 100 mg/kg, po administered for 9 day measured on day 13 relative to control; format: functional; details: read-out: TGI
Mus musculus = assay: Toxicity in CD1 nude mouse xenografted with human MOLT4 cells assessed as mortality at 50 mg/kg, po qd administered on day 10 to 25 post tumor inoculation; format: organism-based; details: in vivo
[22] = Ratio of Cmax in BALB/c mouse at 30 mg/kg, po to GI50 for human HL60 cells
MIA PaCa-2 = assay: Antitumor activity against human MIAPaCa2 cells xenografted in CD1 nude mouse assessed as tumor growth inhibition at 25 mg/kg, po qd administered on day 10 to 25 post tumor inoculation; format: functional, organism-based
HCT-116 = assay: Antitumor activity against human HCT116 cells xenografted in CD1 nude mouse assessed as tumor growth inhibition at 25 mg/kg, po qd administered on day 10 to 25 post tumor inoculation; format: functional, organism-based
Salmonella typhimurium [23] = assay: Mutagenicity in Salmonella typhimurium TA102 at 50 ug/plate in presence of liver S9 fraction by Ames test; format: toxicity; details: salmonella enterica subsp. enterica serovar typhimurium
Salmonella typhimurium [24] = assay: Mutagenicity in Salmonella typhimurium TA102 at 50 ug/plate in absence of liver S9 fraction by Ames test; format: toxicity; details: salmonella enterica subsp. enterica serovar typhimurium
PBL [25] = assay: Genotoxicity in human PBL at 0.125 to 2 ug/ml in presence of cytokinesis blocking agent cytochalasin B and liver S9 fraction by micronucleus test; format: toxicity, cell-based
PBL [26] = assay: Genotoxicity in human PBL at 0.125 to 2 ug/ml in presence of cytokinesis blocking agent cytochalasin B and absence of liver S9 fraction by micronucleus test; format: toxicity, cell-based
[27] = Acute toxicity in po dosed Wistar rat assessed as mortality; format: organism-based; details: in vivo

SMILES: CN1CC[C@H](c2c(O)cc(O)c3c(=O)cc(/C=C/c4c(Cl)cccc4Cl)oc23)[C@H](O)C1
- GI50 (PC-3): 3 to 6 µM
- IC50 (CDK1/Cyclin A): 0.00493 µM
- inhibition [1]: > 98%
- GI50 (MOLT-4): 0.5 µM
- GI50 (MDA-MB-468): 4 µM
- GI50 (OVCAR-3): 8 µM
- GI50 (OVCAR-5): 7 µM
- GI50 [2]: 1.2 µM
- GI50 at 48 h [3]: 19 µM
- solubility thermodynamic at 5 h [4]: 2.29 µg/mL (≈ 4.95 µM)
- pKa [5]: 5.4
- fraction unbound at 5 h, 3 µM [6]: 0.05
- fraction unbound at 5 h, 3 µM [7]: 0.033
- IC50 (Cytochrome P450 2D6): > 20 µM
- half-life at 3 µM [8]: 6.27 h
- hepatocyte CLint at 3 µM [9]: 14.9 µL/min/1e6 cells
- half-life [10]: 0.517 h
- CLint (Liver [11]): 12 µL/min/mg
- Cmax [12]: 677 nM
- AUC(0-inf) [13]: 4.4 µM·h
- clearance [14]: 55.4 mL/min/kg
- half-life [15]: 3.09 h
- AUC [16]: 11.3 µM·h
- Tmax [17]: 1.75 h
- AUC [18]: 15.9 µM·h
- Kp at 8 h [19]: 10.5
- Kp at 1 h [20]: 24.4
- Drug uptake (Liver [21]): Active
- inhibition in vivo at 100 mg/kg (Ehrlich): 39%
- Activity (Mus musculus): Non-Toxic
- Ratio [22]: 4
- TGI (MIA PaCa-2): inactive
- TGI (HCT-116): inactive
- Activity (Salmonella typhimurium [23]): Non-Toxic
- Activity (Salmonella typhimurium [24]): Non-Toxic
- Activity (PBL [25]): Non-Toxic
- Activity (PBL [26]): Non-Toxic
- LD50 [27]: 1000 mg/kg
